Data reported in ChEMBL document CHEMBL1138713 (Bioorg Med Chem Lett, 2004).

Each molecule was assayed on Trypanosoma cruzi (assay: Ability to cause lysis of trypomastigote form of Trypanosoma cruzi was determined).
Format: functional, organism-based
In short: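 Bloodstream trypomastigotes (Y strain) harvested from mice inoculated intraperitoneally with 10⁵ parasites; assay in Dulbecco's modified Eagle medium; DMSO stocks, final solvent ≤0.5%.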

SMILES	IC50 [µM]
Cn1c([N+](=O)[O-])cnc1-c1nnc(N/N=C\c2ccc(O)c(O)c2)s1 [BRAZILIZONE A]	5.3
Cn1c([N+](=O)[O-])cnc1-c1nnc(N/N=C/c2ccc(OC(F)(F)F)cc2)s1	> 200
Cn1c([N+](=O)[O-])cnc1-c1nnc(N/N=C/c2ccccc2O)s1	54.2
Oc1ccc(/C=N/Nc2nnc(-c3ccccc3)s2)cc1	> 200
Cn1c([N+](=O)[O-])cnc1-c1nnc(N/N=C/c2cc(C(C)(C)C)c(O)c(C(C)(C)C)c2)s1	33.2
Cn1c([N+](=O)[O-])cnc1-c1nnc(N/N=C/c2ccc3c(c2)OCO3)s1	> 200
O=[N+]([O-])c1ccc(/C=N/Nc2nnc(-c3ccccc3)s2)cc1	> 200
COc1ccc(/C=N/Nc2nnc(-c3ncc([N+](=O)[O-])n3C)s2)cc1	> 200
Cn1c([N+](=O)[O-])cnc1-c1nnc(N/N=C/c2ccc([N+](=O)[O-])cc2)s1	22
COc1cccc(/C=N/Nc2nnc(-c3ncc([N+](=O)[O-])n3C)s2)c1O	> 200
COc1ccc(/C=N/Nc2nnc(-c3ncc([N+](=O)[O-])n3C)s2)cc1O	50.5
Oc1ccc(/C=N/Nc2nnc(-c3ccccc3)s2)cc1O	63.4
Cn1c([N+](=O)[O-])cnc1-c1nnc(N/N=C/c2ccc(Cl)cc2)s1	38.4
Cn1c([N+](=O)[O-])cnc1-c1nnc(N/N=C/c2ccc(Br)cc2)s1	17
Cn1c([N+](=O)[O-])cnc1-c1nnc(N/N=C/c2ccc(F)cc2)s1	> 200
Oc1ccccc1/C=N/Nc1nnc(-c2ccccc2)s1	> 200
COc1cc(/C=N/Nc2nnc(-c3ncc([N+](=O)[O-])n3C)s2)ccc1O	> 200
Cn1c([N+](=O)[O-])cnc1-c1nnc(N/N=C/c2ccccc2)s1	> 200
C(=N\Nc1nnc(-c2ccccc2)s1)/c1ccccc1	> 200
Cn1c([N+](=O)[O-])cnc1-c1nnc(N/N=C/c2ccc(O)cc2)s1	11.6
CC(C)(C)c1cc(/C=N/Nc2nnc(-c3ccccc3)s2)cc(C(C)(C)C)c1O	136
